Test results taken from ChEMBL document CHEMBL2029303, “Syntheses and biological studies of novel spiropiperazinyl oxazolidinone antibacterial agents using a spirocyclic diene derived acylnitroso Diels-Alder reaction” (Bioorg Med Chem, 2012).
Converted amounts (≈) assume the structure as drawn. The source made the active and inactive calls. The rule behind the calls is not given here.

What was measured:
[1] = test system: Mycobacterium tuberculosis; assay: Antimycobacterial activity against Mycobacterium tuberculosis H37Rv grown in iron-deficient glycerol-alanine-salts media; format: functional
[2] = test system: Mycobacterium tuberculosis; assay: Antimycobacterial activity against Mycobacterium tuberculosis H37Rv grown in glycerol-alanine-salts media; format: functional
Bacillus subtilis [3] = assay: Antibacterial activity against Bacillus subtilis ATCC 6633 at 50 uL of 2 mM solution of compound in 1:9 DMSO/MeOH after 24 hrs by agar diffusion method; format: functional
Outline: (§1)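 Agar diffusion assay against representative Gram-positive and Gram-negative bacteria and Mycobacterium vaccae; the read-out is the diameter of the inhibition zone around the applied compound, measured in mm.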

Bacillus subtilis [4] = assay: Antibacterial activity against Bacillus subtilis ATCC 6633 assessed as partial clear inhibition zone at 50 uL of 2 mM solution of compound in 1:9 DMSO/MeOH after 24 hrs by agar diffusion method; format: functional; outline: as §1
Bacillus subtilis [5] = assay: Antibacterial activity against Bacillus subtilis ATCC 6633 assessed as clear inhibition zone at 50 uL of 2 mM solution of compound in 1:9 DMSO/MeOH after 24 hrs by agar diffusion method; format: functional; outline: as §1
Staphylococcus aureus [6] = assay: Antibacterial activity against Staphylococcus aureus SG 511 at 50 uL of 2 mM solution of compound in 1:9 DMSO/MeOH after 24 hrs by agar diffusion method; format: functional; outline: as §1
Staphylococcus aureus [7] = assay: Antibacterial activity against methicillin-resistant Staphylococcus aureus 134/93 at 50 uL of 2 mM solution of compound in 1:9 DMSO/MeOH after 24 hrs by agar diffusion method; format: functional
Outline: (§2)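 Agar diffusion screen; read-out is the diameter of the inhibition zone, in mm.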

Escherichia coli = assay: Antibacterial activity against Escherichia coli SG 458 at 50 uL of 2 mM solution of compound in 1:9 DMSO/MeOH after 24 hrs by agar diffusion method; format: functional; outline: as §1
Pseudomonas aeruginosa [8] = assay: Antibacterial activity against Pseudomonas aeruginosa SG 137 at 50 uL of 2 mM solution of compound in 1:9 DMSO/MeOH after 24 hrs by agar diffusion method; format: functional; outline: as §1
Pseudomonas aeruginosa [9] = assay: Antibacterial activity against Pseudomonas aeruginosa K799/61 at 50 uL of 2 mM solution of compound in 1:9 DMSO/MeOH after 24 hrs by agar diffusion method; format: functional; outline: as §1
Mycolicibacterium vaccae [10] = assay: Antimycobacterial activity against Mycobacterium vaccae IMET 10670 assessed as partial clear inhibition zone at 50 uL of 2 mM solution of compound in 1:9 DMSO/MeOH after 24 hrs by agar diffusion method; format: functional; outline: as §1
Staphylococcus aureus [11] = assay: Antibacterial activity against methicillin-sensitive Staphylococcus aureus ATCC 29213; format: functional
Staphylococcus aureus [12] = assay: Antibacterial activity against methicillin-resistant Staphylococcus aureus ATCC 700699; format: functional
Enterococcus faecalis [13] = assay: Antibacterial activity against vancomycin-resistant Enterococcus faecalis 1528 at 50 uL of 2 mM solution of compound in 1:9 DMSO/MeOH after 24 hrs by agar diffusion method; format: functional; outline: as §2
Staphylococcus aureus [14] = assay: Antibacterial activity against methicillin-resistant Staphylococcus aureus ATCC 700699 in presence of 50% mouse serum; format: functional
Outline: (§3)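 MIC assay run with 50% mouse or human serum added to gauge protein-binding effect. Fold shift is calculated as the MIC with serum over the MIC without serum.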

Staphylococcus aureus [15] = assay: Antibacterial activity against methicillin-resistant Staphylococcus aureus ATCC 700699 in presence of 50% human serum; format: functional; outline: as §3
Staphylococcus aureus [16] = assay: Ratio of MIC methicillin-resistant Staphylococcus aureus ATCC 700699 in presence of 50% mouse serum to MIC for […]; format: functional; outline: as §3
Staphylococcus aureus [17] = assay: Ratio of MIC methicillin-resistant Staphylococcus aureus ATCC 700699 in presence of 50% human serum to MIC for […]; format: functional; outline: as §3
[18] = Cytotoxicity against human HepG2 cells; format: cell-based
Staphylococcus aureus [19] = assay: Antibacterial activity against Staphylococcus aureus SG 511 assessed as clear inhibition zone at 50 uL of 2 mM solution of compound in 1:9 DMSO/MeOH after 24 hrs by agar diffusion method; format: functional; outline: as §1
Staphylococcus aureus [20] = assay: Antibacterial activity against methicillin-resistant Staphylococcus aureus 134/93 assessed as clear inhibition zone at 50 uL of 2 mM solution of compound in 1:9 DMSO/MeOH after 24 hrs by agar diffusion method; format: functional; outline: as §2
Enterococcus faecalis [21] = assay: Antibacterial activity against vancomycin-resistant Enterococcus faecalis 1528 assessed as unclear inhibition zone at 50 uL of 2 mM solution of compound in 1:9 DMSO/MeOH after 24 hrs by agar diffusion method; format: functional; outline: as §2
Pseudomonas aeruginosa [22] = assay: Antibacterial activity against Pseudomonas aeruginosa K799/61 assessed as clear inhibition zone at 50 uL of 2 mM solution of compound in 1:9 DMSO/MeOH after 24 hrs by agar diffusion method; format: functional, organism-based; outline: as §1
Mycolicibacterium vaccae [23] = assay: Antimycobacterial activity against Mycobacterium vaccae IMET 10670 at 50 uL of 2 mM solution of compound in 1:9 DMSO/MeOH after 24 hrs by agar diffusion method; format: functional; outline: as §1
Mycolicibacterium vaccae [24] = assay: Antimycobacterial activity against Mycobacterium vaccae IMET 10670 assessed as unclear inhibition zone at 50 uL of 2 mM solution of compound in 1:9 DMSO/MeOH after 24 hrs by agar diffusion method; format: functional; outline: as §1
Staphylococcus aureus [25] = assay: Antibacterial activity against Staphylococcus aureus SG 511 assessed as partial clear inhibition zone at 50 uL of 2 mM solution of compound in 1:9 DMSO/MeOH after 24 hrs by agar diffusion method; format: functional; outline: as §1
Enterococcus faecalis [26] = assay: Antibacterial activity against vancomycin-resistant Enterococcus faecalis 1528 assessed as partial clear inhibition zone at 50 uL of 2 mM solution of compound in 1:9 DMSO/MeOH after 24 hrs by agar diffusion method; format: functional; outline: as §2

| Structure (SMILES) | MIC [1] [µM] | MIC [2] [µM] | diameter of the inhibition zone (DIZ) (Bacillus subtilis [3]) [mm] | diameter of the inhibition zone (DIZ) (Bacillus subtilis [5]) [mm] | diameter of the inhibition zone (DIZ) (Staphylococcus aureus [6]) [mm] | diameter of the inhibition zone (DIZ) (Staphylococcus aureus [7]) [mm] | diameter of the inhibition zone (DIZ) (Escherichia coli) [mm] | diameter of the inhibition zone (DIZ) (Pseudomonas aeruginosa [8]) [mm] | diameter of the inhibition zone (DIZ) (Pseudomonas aeruginosa [9]) [mm] | diameter of the inhibition zone (DIZ) (Mycolicibacterium vaccae [10]) [mm] | diameter of the inhibition zone (DIZ) (Enterococcus faecalis [13]) [mm] | other results |
| --- | --- | --- | --- | --- | --- | --- | --- | --- | --- | --- | --- | --- |
| CC(=O)NC[C@H]1CN(c2ccc(N3CCOCC3)c(F)c2)C(=O)O1 [LINEZOLID] | 0.4 | – | – | – | – | – | – | – | – | – | – | – |
| CC(C)(C)OC(=O)N1OC2CCC1C21CCN(c2ccc(NC(=O)OCc3ccccc3)cc2F)CC1 (stereo not drawn) | > 128 | > 128 | – | – | – | – | – | – | – | – | – | – |
| CC(C)(C)OC(=O)N1OC2CCC1C21CCN(c2ccc([N+](=O)[O-])cc2F)CC1 (stereo not drawn) | > 128 | > 128 | – | – | – | – | – | – | – | – | – | – |
| CC(C)(C)OC(=O)N1OC2CCC1C21CCN(c2ccc(N3C[C@H](CO)OC3=O)cc2F)CC1 (stereo partly drawn) | > 128 | 97 | 23.5 | 28 | 22 | 24 | 0 | 0 | 0 | 30 | 22 | diameter of the inhibition zone (DIZ) (Bacillus subtilis [4]): 30 mm; MIC (Staphylococcus aureus [11]): > 64 µg/mL; MIC (Staphylococcus aureus [12]): 32 µg/mL (≈ 67 µM); MIC (Staphylococcus aureus [14]): > 64 µg/mL; MIC (Staphylococcus aureus [15]): > 34 µg/mL; Ratio (Staphylococcus aureus [16]): >2; Ratio (Staphylococcus aureus [17]): >2; CC50 [18]: > 100 µM |
| CC(C)(C)OC(=O)N1OC2CCC1C21CCN(c2ccc(N)cc2F)CC1 (stereo not drawn) | > 128 | > 128 | – | – | – | – | – | – | – | – | – | – |
| CC(C)(C)OC(=O)N1OC2CCC1C21CCN(c2ccc(N3C[C@H](CN)OC3=O)cc2F)CC1 (stereo partly drawn) | – | – | 12 | – | 10 | – | 10 | 0 | – | – | – | diameter of the inhibition zone (DIZ) (Staphylococcus aureus [19]): 13 mm; diameter of the inhibition zone (DIZ) (Staphylococcus aureus [20]): 14 mm; diameter of the inhibition zone (DIZ) (Enterococcus faecalis [21]): 14 mm; diameter of the inhibition zone (DIZ) (Pseudomonas aeruginosa [22]): Active; diameter of the inhibition zone (DIZ) (Mycolicibacterium vaccae [23]): 18 mm; diameter of the inhibition zone (DIZ) (Mycolicibacterium vaccae [24]): 25 mm |
| CC(=O)NC[C@H]1CN(c2ccc(N3CCC4(CC3)C3CCC4N(C(=O)OC(C)(C)C)O3)c(F)c2)C(=O)O1 (stereo partly drawn) | 22 | 24.4 | 25 | 27 | 18 | 25 | 0 | 0 | 0 | 37 | 23 | diameter of the inhibition zone (DIZ) (Staphylococcus aureus [25]): 22 mm; diameter of the inhibition zone (DIZ) (Mycolicibacterium vaccae [23]): 24 mm; MIC (Staphylococcus aureus [11]): 64 µg/mL (≈ 123 µM); MIC (Staphylococcus aureus [12]): 16 µg/mL (≈ 30.9 µM); MIC (Staphylococcus aureus [14]): 32 µg/mL; MIC (Staphylococcus aureus [15]): 62 µg/mL; Ratio (Staphylococcus aureus [16]): 2; Ratio (Staphylococcus aureus [17]): 4; CC50 [18]: > 100 µM |
| CC(=O)NC[C@H]1CN(c2ccc(N3CCC4(CC3)C(O)CCC4NC(=O)OC(C)(C)C)c(F)c2)C(=O)O1 (stereo partly drawn) | > 128 | > 128 | 14 | 19 | – | 14 | 0 | 0 | 0 | 13 | 15 | diameter of the inhibition zone (DIZ) (Staphylococcus aureus [25]): 16 mm; diameter of the inhibition zone (DIZ) (Staphylococcus aureus [20]): 18 mm; diameter of the inhibition zone (DIZ) (Enterococcus faecalis [26]): 18 mm |
| CCCC(=O)OC[C@H]1CN(c2ccc(N3CCC4(CC3)C3CCC4N(C(=O)OC(C)(C)C)O3)c(F)c2)C(=O)O1 (stereo partly drawn) | 29.2 | 19.2 | – | – | – | – | – | – | – | – | – | – |
| CC(C)(C)OC(=O)N1OC2CCC1C21CCN(c2ccc(N3C[C@H](COS(C)(=O)=O)OC3=O)cc2F)CC1 (stereo partly drawn) | 67.4 | 118 | – | – | – | – | – | – | – | – | – | – |
